Assay outcomes deposited in PubChem BioAssay by The Scripps Research Institute Molecular Screening Center.
HTR1E antagonist – blocks the human 5-HT1E serotonin receptor. P28566. CHO 5-HT1E Ga15 NFAT-bla reporter, FRET, antagonist. inhibition, % at 6 µM. actives 0.99% (n = 65,000). AID 571;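 active = inhibition above a set limit, the mean inhibition across every tested compound plus 3 SD, cut at about 29% in these data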;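 note: signal is the 460 over 535 nm emission ratio of beta-lactamase substrate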
5-HT1A blocker – blocks the human serotonin 5-HT1a receptor; actives 0.68% (n = 62,000); CHO 5-HT1a Ga15 NFAT-bla reporter, antagonist mode; inhibition, % at 10 µM; P08908; AID 612;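 active = inhibition above the mean of all tested compounds plus 3 SD, cut at about 43% in these data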;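 note: receptor stimulated by 5-CT agonist at 100 nM near EC80; beta-lactamase reporter measured by ratiometric fluorescence of a cleavable substrate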
Target sequence (P08908 whole entry, looked up): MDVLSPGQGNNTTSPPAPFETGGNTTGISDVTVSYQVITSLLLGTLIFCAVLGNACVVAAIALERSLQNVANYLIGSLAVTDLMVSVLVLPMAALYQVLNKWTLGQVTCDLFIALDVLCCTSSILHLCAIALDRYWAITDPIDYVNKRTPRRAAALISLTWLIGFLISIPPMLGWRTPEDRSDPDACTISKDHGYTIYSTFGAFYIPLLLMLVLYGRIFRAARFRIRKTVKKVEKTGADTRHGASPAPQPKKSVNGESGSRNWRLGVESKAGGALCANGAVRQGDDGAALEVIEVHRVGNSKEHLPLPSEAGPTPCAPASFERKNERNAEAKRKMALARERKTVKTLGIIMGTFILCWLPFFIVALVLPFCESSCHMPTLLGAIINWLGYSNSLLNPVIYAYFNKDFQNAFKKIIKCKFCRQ
Jurkat tox 60K – reduces viability or proliferation of Jurkat cells; Jurkat E6.1 viability, ATP luminescence, 48 h; inhibition, % at 4 µM; actives 1.2% (n = 56,000); AID 463;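 active = inhibition above the mean inhibition of all tested compounds plus 3 SD, cut at about 28% in these data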
5HT1a ag – 5-HT1a (human) receptor agonism; CHO 5-HT1a Ga15 NFAT-bla reporter, FRET ratio; 0% basal, 100% maximal reference agonist; P08908; activation, % at 10 µM; AID 567; actives 0.56% (n = 65,000);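 active = activation above the screen-wide mean activation plus 3 SD, cut at about 19% in these data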
5HT1E ag – activates the human 5-HT1E serotonin receptor | P28566 | CHO 5-HT1E Ga15 NFAT-bla reporter, FRET; 0% DMSO wells, 100% control agonist wells | activation, % at 6 µM | actives 0.69% (n = 65,000) | AID 574;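 active = activation above a set limit, the screen-wide mean activation plus 3 SD, cut at about 8.5% in these data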
HEK293 NFkB inh – inhibitors of the PMA/ionomycin-induced NF-kB reporter in HEK293 cells | HEK-293 NF-kB luciferase reporter, luminescence | actives 0.21% (n = 62,000) | inhibition, % at 3 µM | AID 465;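 active = inhibition above the mean of all tested compounds plus 3 SD, cut at about 40% in these data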
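Material: HEK-293 cells with stable firefly luciferase reporter driven by four HIV NF-kB elements / Also added: PMA plus ionomycin mix as NF-kB-activating stimulus / Compound dosing: 3 µM once, 0.30% DMSO / Times: 1 h pretreatment, 16 h stimulation, 37 °C / Signal: luminescence / Evaluation: per-plate % inhibition versus controls / Benchmarks: DMSO and 10 µM reference inhibitor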
Hits are given with their value; i = inactive; nt = no result given. Only some compounds are listed: those with a hit (about 3.3% of all), similar ones and a draw of the others.

SMILES	HTR1E antagonist	5-HT1A blocker	Jurkat tox 60K	5HT1a ag	5HT1E ag	HEK293 NFkB inh
COc1cccc2cc(C(=O)N3CCc4ccccc4C3)c(=O)oc12	i	i	i	i	i	i
COc1ccc(OC)c(-c2csc(N(Cc3ccco3)C(=O)c3cccs3)n2)c1	i	43	i	i	i	i
O=C(Nc1nccs1)c1ccc(S(=O)(=O)NCc2cccs2)cc1	i	i	i	i	i	i
O=C(NC1CCCCC1)C(c1ccco1)N(Cc1cccs1)C(=O)Cn1nnc2ccccc21 (configuration not stated)	i	46	i	i	i	i
COc1ccccc1C(=O)NCCCN1CCCC1=O	i	i	i	i	i	i
COC(=O)C1=CN(CCCN2CCCC2=O)C=C(C(=O)OC)C1c1ccccc1C(F)(F)F	i	i	i	25	i	i
CCOC(=O)CNC(=O)Cn1cnc2sc(C)c(S(=O)(=O)N3CCC(C)CC3)c2c1=O	i	i	nt	60	i	i
COCCn1c(SCc2ccc(C(=O)OC)o2)nc2ccccc2c1=O	i	i	i	i	i	i
COc1ccc(CCNC(=O)CSc2nnc(CNC(=O)c3ccccc3F)o2)cc1OC	i	i	nt	i	i	i
Cc1cccn2c(=O)c3cc(C(=O)NCCCN4CCCC4=O)n(C)c3nc12	i	i	i	i	i	i
O=C(NC1CCCC1)C(c1ccsc1)N(Cc1ccco1)C(=O)Cc1cccs1 (configuration not stated)	i	58	i	i	i	i
CCSc1nnc(Cc2cc(=O)[nH]c(=O)[nH]2)n1-c1cc(C)ccc1C	i	i	i	i	i	i
CCC(C)(C(=O)NC1CCCC1)N(Cc1cccs1)C(C)=O (configuration not stated)	i	i	nt	i	i	i
COc1cc2nc(CN3CCN(c4ncc(C(F)(F)F)cc4Cl)CC3)[nH]c(=O)c2cc1OC	i	i	i	i	i	i
COC(=O)c1ccc(OCC2c3cc(OC)c(OC)cc3CCN2C(=O)c2ccco2)cc1 (configuration not stated)	36	i	nt	i	i	i
N#Cc1c(N)n(CCOC(=O)c2cccc(Br)c2)c2nc3ccccc3nc12	i	nt	nt	31	i	nt
Cc1ccc(Cl)cc1N1CCN(C(=O)COc2ccc(S(=O)(=O)NC(C)C)cc2)CC1	i	i	54.1	i	i	i
CCCN(CCC)C(=O)c1c(C)[nH]c(C(=O)OCC)c1C	i	i	i	i	i	i
O=C(Nc1ccccc1)Nc1ccccn1	i	i	i	i	i	i
N#CC(c1nc2ccccc2nc1N1CCCCC1)S(=O)(=O)c1ccc(Cl)cc1 (configuration not stated)	i	i	i	i	12	i
COc1ccc(-c2nc(N)ncc2Oc2ccccc2Br)c(O)c1	i	44	i	i	i	i
Nc1c(C(=O)NCc2ccc3c(c2)OCO3)c2nc3ccccc3nc2n1CCCN1CCOCC1	i	i	i	37	13	i
O=C(NC1CS(=O)(=O)CC1NCc1ccccc1)c1ccccc1 (configuration not stated)	i	i	i	i	i	i
Cc1c(C(=O)OC2CCCC2)[nH]c2c1C(=O)CC(c1ccco1)C2 (configuration not stated)	85	62	100	i	i	i
Nc1ccc2c(C(F)(F)F)cc(=O)oc2c1	42	i	i	i	i	i
SMILES	HTR1E antagonist	5-HT1A blocker	Jurkat tox 60K	5HT1a ag	5HT1E ag	HEK293 NFkB inh
O=C1CCCN1c1cc(Cl)ccc1Cl	i	i	i	i	i	i
CCCCNC(=O)COC(=O)c1cc2c(C)nn(-c3ccccc3)c2s1	i	i	i	i	i	i
O=C(OC1CCOC1=O)c1cncc(Br)c1 (configuration not stated)	i	i	i	i	43	i
COc1ccc(CCNC(=O)c2cnn3cccnc23)cc1OC	i	i	i	i	i	i
N#Cc1nc(COc2ccc(F)cc2)oc1N1CCCC1	i	i	nt	i	i	i
COc1ccc2[nH]c(=O)c3c(c2c1)OC(C)(C)C=C3	i	60	i	i	i	i
O=C(C1CC1)N1CCN=C1SCc1ccccc1Cl	i	i	i	i	i	i
N#Cc1nc(COc2ccccc2)oc1N1CCN(Cc2ccccc2)CC1	i	46	i	i	i	i
O=C(c1ccncc1)N(Cc1cc2ccccc2[nH]c1=O)C1CCCCC1	i	i	47	i	i	i
O=C(CSc1ccccc1C(=O)NCCCN1CCCC1=O)NCc1ccco1	i	i	i	i	i	i
COC(=O)C1=CN(C)C=C(C(=O)OC)C1c1ccccc1Cl	i	i	i	19	i	i
CCOc1ccc(-c2cc(CCCC(=O)Nc3cc(OC)ccc3OC)no2)cc1	i	i	nt	i	i	i
CCc1nnc(NC(=O)c2ccc(S(=O)(=O)N(CC)CC)cc2)s1	i	i	i	i	i	i
COc1ccc(C2C=C(c3cccs3)Nc3nc(CCCO)nn32)cc1 (configuration not stated)	37.3	i	i	i	i	i
COc1cc2c(cc1OC)-c1cc(NC3CCCCC3)nc(=O)n1CC2	36.1	i	i	i	i	i
Cc1cc(/C=N/n2cnnc2)c(C)n1-c1ccc(OCc2ccc(F)cc2)cc1	i	i	45	i	i	i
CCn1nnc(-c2ccccc2NS(=O)(=O)c2ccc(C(=O)OC)cc2)n1	34	i	i	i	i	i
N#CC1(c2ccccc2)CCC(=NO)CC1 (configuration not stated)	i	nt	nt	i	i	nt
C=CCSc1nc(N)c2c(C)c(C)sc2n1	i	i	i	48.9	i	i
O=S1(=O)C=C(Sc2nc3ccccc3s2)c2ccccc21	106	98	102	i	i	46
Cc1cc2c(N=O)c(NO)ccc2[nH]1	i	i	75	i	i	i
Cc1ccc(-c2csc3ncnc(Sc4nnc(CN5CCCCCC5=O)o4)c23)cc1	48.1	75.5	70.8	i	i	i
CC(C)c1nnc(NC(=O)c2c(O)c3cccc4c3n(c2=O)CCC4)s1	i	i	i	i	i	46
CCCc1nc2oc3c(NCCOCCO)ncnc3c2c2c1COC(C)(C)C2	29.9	i	i	i	i	i
CCOC(=O)N1CCN(C(=O)C2CCCN(S(=O)(=O)c3cccnc3)C2)CC1 (configuration not stated)	i	i	i	i	i	i
O=C(Nc1nc(-c2ccccn2)cs1)c1ccc(Cl)s1	44.0	i	48.4	i	i	i
CCOC(=O)C1=CN(C)C=C(C(=O)OCC)C1c1ccsc1	i	i	i	i	i	i
CCCCS(=O)(=O)Nc1ccc(Cc2ccncc2)cc1	i	i	i	i	i	i
